Measurements from article PMC5321513 (Structure (London, England : 1993), 2017).
Values belong to the molecule of their own block, whether it stands above or below them. Where a SMILES comes first, the peptide text is derived from it. [ ]: non-standard residue; d: D form. pS = N[C@@H](COP(=O)(O)O)C(=O)O

Columns and labels:
14-3-3σ [1] = biological target: T1, 14-3-3σ (Homo sapiens, UniProt P31947); test: Isothermal titration calorimetry; format: binding; conditions: 30 °C, pH 7.6
T1 sequence (P31947 1-231): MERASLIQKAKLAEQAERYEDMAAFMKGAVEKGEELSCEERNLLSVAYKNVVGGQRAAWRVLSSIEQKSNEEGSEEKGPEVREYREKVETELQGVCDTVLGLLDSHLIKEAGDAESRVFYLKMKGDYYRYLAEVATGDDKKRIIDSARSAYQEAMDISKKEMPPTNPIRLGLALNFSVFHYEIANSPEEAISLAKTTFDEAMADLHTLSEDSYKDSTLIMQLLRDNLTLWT
How it was run: (§1)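 ITC was run at 30 °C in 20 mM Tris-HCl pH 7.6 with 150 mM NaCl, 0.1 mM EDTA and 2 mM β-mercaptoethanol. 2 μl aliquots of 14-3-3 were injected into a 0.2 ml cell holding the test phosphopeptide: 44 μM peptide titrated with 0.5 mM full-length human 14-3-3γ, or 100 μM peptide titrated with 1 mM 14-3-3σ. Heat of dilution was subtracted before curve fitting. There were at least three repeats with varied concentrations.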

14-3-3γ = biological target: T2, 14-3-3γ (Homo sapiens, UniProt P61981); test: Isothermal titration calorimetry; format: binding; conditions: 30 °C, pH 7.6
T2 sequence (P61981 1-247): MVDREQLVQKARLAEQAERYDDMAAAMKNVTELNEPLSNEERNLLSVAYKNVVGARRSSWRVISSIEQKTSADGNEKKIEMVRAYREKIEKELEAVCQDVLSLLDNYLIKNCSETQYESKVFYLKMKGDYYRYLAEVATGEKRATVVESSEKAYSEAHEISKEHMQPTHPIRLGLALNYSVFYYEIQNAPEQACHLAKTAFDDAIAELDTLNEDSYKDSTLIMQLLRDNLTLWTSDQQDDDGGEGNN
How it was run: as §1

14-3-3ζ = conditions: ref Sluchanko et al., 2011; cited from earlier work
14-3-3 dimer = test: Affinity of pHSPB6 dimer to the 14-3-3 dimer; format: binding, human; conditions: Discussion
14-3-3σ [2] = biological target: T1, 14-3-3σ; test: Fluorescence competition titration; format: binding; conditions: equimolar concentration and 7-fold excess of phosphopeptide; 30°C
14-3-3σ [3] = biological target: T1, 14-3-3σ; test: AEDANS fluorescence titration of pHSPB6AEDANS by 14-3-3σ; format: binding; conditions: excitation at 336 nm, 4.2 µM pHSPB6AEDANS, 30°C
How it was run: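 Full-length HSPB6 was phosphorylated at Ser16 by PKA in vitro and moved into 20 mM HEPES pH 7.5 with 100 mM NaCl. It was reduced with 20 mM DTT for 20 min at room temperature, desalted, then labelled with a 6-fold molar excess of 1,5-I-AEDANS (1 h room temperature, then overnight at 4 °C), reaching 90% labelling. Human 14-3-3σ(1-231) was added stepwise with 5 min equilibration at 30 °C. Excitation was 336 nm and emission was read at 488 nm. Curves were buffer-corrected and fitted to a quadratic equation.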

14-3-3 = conditions: in vitro; ref Sudnitsyna et al., 2012; cited from earlier work

stoichiometry of binding (ITC) (14-3-3σ [1]): one peptide per 14-3-3 subunit
stoichiometry of binding (ITC) (14-3-3γ): one peptide per 14-3-3 subunit
Molecule: CC(C)C[C@H](NC(=O)CNC(=O)[C@@H]1CCCN1C(=O)[C@H](CC(C)C)NC(=O)[C@@H]1CCCN1C(=O)[C@H](C)NC(=O)[C@H](COP(=O)(O)O)NC(=O)[C@H](C)NC(=O)[C@H](CCCNC(=N)N)NC(=O)[C@H](CCCNC(=N)N)NC(=O)[C@H](CC(C)C)NC(=O)[C@@H](N)Cc1c[nH]c2ccccc12)C(=O)N[C@@H](CCCCN)C(=O)O [phosphopeptide 11-23] (H-WLRRA[pS]APLPGLK-OH)

Molecule: pHSPB6: phosphorylated small heat shock protein HSPB6 (HSP20)
affinity to 14-3-3ζ (14-3-3ζ): micromolar affinity
apparent affinity to the 14-3-3 dimer (14-3-3 dimer): submicromolar apparent affinity

fluorescence peak shift upon titration with 14-3-3σ (14-3-3σ [3]): shifted from 486 to 479 nm
Molecule: pHSPB6^AEDANS: phosphorylated full-length HSPB6 stoichiometrically labeled at its unique Cys46 residue with 1,5-I-AEDANS
14-3-3σ/pHSPB6AEDANS interaction in the presence of phosphopeptide (14-3-3σ [2]): resulted in a saturable curve (Fig.2b), suggestive of a retained 14-3-3σ/pHSPB6^AEDANS interaction

Molecule: phosphocofilin: phosphocofilin, 14-3-3 complex partner
direct 14-3-3/phosphocofilin interaction (14-3-3): could not be confirmed in vitro
